Scp1 inh – blocks human Scp-1 phosphatase activity. AID 493091. Recombinant Scp1, phosphopeptide, malachite green phosphate absorbance. actives 0.88% (n = 340,000). inhibition, % at 20 µM. Q9GZU7;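 active = inhibition above about 50% at 20 µM, limit read from the data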;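 also: plate controls were DMSO wells with enzyme for no effect and wells lacking enzyme for full effect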
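Times: enzyme reaction 45 min at room temperature, colour 5 min, stabilisation 30 min. Material: SCP-1 catalytic fragment, aa 76-261. Medium: Acidic Tris acetate buffer with magnesium and detergent. Signal: colorimetric free-phosphate detection, absorbance 630 nm. Read-out basis: % inhibition of SCP-1 phosphate liberation. Reagent: Phosphorylated 17-residue peptide substrate.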
DNMT1 inh – inhibitors of human DNMT1; P26358; DNMT1 molecular beacon, Hinp1I cleavage, fluorescence; inhibition (reported as % activation of signal), % at 10 µM; actives 0.83% (n = 360,000); in the data active = inhibition above about 50%
Target sequence (P26358 504-1616 limits assumed): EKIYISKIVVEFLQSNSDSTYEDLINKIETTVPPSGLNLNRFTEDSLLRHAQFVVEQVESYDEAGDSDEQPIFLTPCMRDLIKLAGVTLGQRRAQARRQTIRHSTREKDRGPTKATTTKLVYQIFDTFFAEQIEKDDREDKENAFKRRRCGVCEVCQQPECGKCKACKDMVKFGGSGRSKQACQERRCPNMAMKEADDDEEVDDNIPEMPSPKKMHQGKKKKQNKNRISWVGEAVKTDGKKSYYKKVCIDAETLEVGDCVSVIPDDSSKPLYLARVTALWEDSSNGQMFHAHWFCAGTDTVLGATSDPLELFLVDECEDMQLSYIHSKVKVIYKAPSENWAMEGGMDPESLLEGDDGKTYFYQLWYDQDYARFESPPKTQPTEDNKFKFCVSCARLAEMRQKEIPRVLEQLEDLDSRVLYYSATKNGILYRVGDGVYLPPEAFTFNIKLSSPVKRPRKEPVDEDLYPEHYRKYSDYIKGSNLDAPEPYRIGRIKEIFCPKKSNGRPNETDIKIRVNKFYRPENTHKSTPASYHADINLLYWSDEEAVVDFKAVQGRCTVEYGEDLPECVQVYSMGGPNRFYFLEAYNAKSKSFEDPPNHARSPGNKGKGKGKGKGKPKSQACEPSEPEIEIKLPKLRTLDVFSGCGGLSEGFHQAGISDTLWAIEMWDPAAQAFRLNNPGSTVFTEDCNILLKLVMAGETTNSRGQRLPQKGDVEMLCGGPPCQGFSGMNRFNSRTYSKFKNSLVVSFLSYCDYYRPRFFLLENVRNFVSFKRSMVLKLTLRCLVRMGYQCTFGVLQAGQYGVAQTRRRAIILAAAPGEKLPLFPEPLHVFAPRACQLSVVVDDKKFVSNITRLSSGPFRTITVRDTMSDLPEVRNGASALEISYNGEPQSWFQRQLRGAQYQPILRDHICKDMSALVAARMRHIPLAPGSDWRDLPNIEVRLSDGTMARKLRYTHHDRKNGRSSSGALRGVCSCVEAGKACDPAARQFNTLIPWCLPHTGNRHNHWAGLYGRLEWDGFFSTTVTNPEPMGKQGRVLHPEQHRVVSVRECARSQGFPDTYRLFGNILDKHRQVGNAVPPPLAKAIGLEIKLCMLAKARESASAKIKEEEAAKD
STEP inh – STEP (human) phosphatase inhibition | inhibition, % at 20 µM | recombinant STEP, OMFP fluorogenic substrate, fluorescence | AID 588621 | actives 0.25% (n = 360,000) | P54829;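 active = inhibition at 20 µM, scaled per plate between control wells, above about 37%, limit read from the data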;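 also: 0% = DMSO with enzyme and substrate and 100% = substrate only without enzyme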
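Measure: Control-normalized % inhibition with plate pattern correction | Test system: STEP phosphatase, cell-free reaction | Medium: pH 6.0 Bis-Tris with DTT and Tween 20 | Technique: Fluorescence, 480/540 nm | Times: Reaction 20 min, ambient temperature | Doses: Single compound dose of 20 µM, 1% DMSO final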
LMPTP block – blocks human LMPTP phosphatase; P24666; recombinant LMPTP-A, OMFP fluorogenic substrate, fluorescence intensity; inhibition, % at 20 µM; actives 0.22% (n = 360,000); AID 651560;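 active = compounds that cut the enzyme signal by at least half of the control window in the single-dose screen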;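 also: plate controls were DMSO wells with enzyme plus substrate for no effect and substrate without enzyme for full effect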
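Test system: LMPTP-A, protein tyrosine phosphatase of low molecular weight; Input: 0.625 nM enzyme; Incubation: 50 min dark incubation at room temperature; Signal: endpoint fluorescence intensity from OMFP dephosphorylation; Read-out basis: % inhibition versus control wells.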
Casp6 inh – caspase-6 (human) enzyme inhibition. actives 0.53% (n = 350,000). purified caspase-6, Z-VEID-R110 cleavage fluorescence. AID 686996. inhibition, % at 12.5 µM;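 active = mean inhibition across replicates at least about 35%, with every replicate also reaching that limit, limit read from the data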;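 also: 0% = median of neutral control wells and 100% = no fluorescence left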
SUMO1-SIM PPI – alters human SUMO1 binding to SIM partners. P63165. SUMO1 binding to a labelled peptide, TR-FRET, 1 h. inhibition, % at 20 µM. actives 0.33% (n = 360,000). AID 602429; in the data active = inhibition above about 37%
DNMT1 interf DR – beacon fluorescence artifact, dose response counter-screen; shares compounds with DNMT1 inh; molecular beacon fluorescence, spectral interference counter-screen; IC50, µM; 200 tested, under 10 active; AID 602382; call rule not given here
DNMT1 inh conf – confirmation of human DNMT1 inhibitors | DNMT1 molecular beacon HinP1I cleavage, fluorescence | inhibition, % at 10 µM | shares compounds with DNMT1 inh | actives 8% (n = 2,300);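 active = average inhibition of at least 30% in the single-concentration confirmation test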
Beacon interf – beacon fluorescence artifact counter-screen | DNMT1 molecular beacon spectral interference counterscreen, fluorescence 485/520 | shares compounds with DNMT1 inh | activation (fluorescence interference), % at 10 µM | actives 1% (n = 2,300);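 active = activation of at least 30% at 10 µM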;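 also: DNMT1 catalytic domain with a HinP1I cleavage step and a FAM/dabcyl DNA beacon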
* = called active by the depositor; ! = not confirmed by another sample. This is a sample that favours compounds with a hit; in the whole collection about 1.7% have one here.

`Cc1ccccc1OCCC(=O)OCC(=O)N1c2ccccc2NC(=O)C1(C)C` gave Scp1 inh 20, DNMT1 inh 10, STEP inh 1, LMPTP block 1, Casp6 inh 23 and SUMO1-SIM PPI 6.
`COc1ccc(Cl)cc1NC(=O)Cn1c(C)csc1=O` gave Scp1 inh -6, DNMT1 inh -1, STEP inh 0, LMPTP block 0, Casp6 inh -3 and SUMO1-SIM PPI -2.
For COc1cc(/C=C2\SC(=O)N(Cc3ccc(Cl)cc3)C2=O)cc([N+](=O)[O-])c1O the results were Scp1 inh 59*, DNMT1 inh 89*, STEP inh 65*, LMPTP block 51*, Casp6 inh 1, SUMO1-SIM PPI 105*, DNMT1 interf DR >99, DNMT1 inh conf 19 and Beacon interf -11.
Screening CN(C)S(=O)(=O)c1ccc2c(c1)C(CC(=O)O)OC2=O (stereo not given) returned Scp1 inh 2, DNMT1 inh 91*, STEP inh -1, LMPTP block 1, SUMO1-SIM PPI 4, DNMT1 inh conf 6 and Beacon interf 11.
For NC(=O)c1ccsc1NC(=O)COc1ccccc1 the results were Scp1 inh -9, DNMT1 inh -1, STEP inh 5, LMPTP block 5, Casp6 inh 11 and SUMO1-SIM PPI 27.
`N#Cc1cn(CC(=O)N2CCCc3ccccc32)c2ccccc12` gave Scp1 inh -2, DNMT1 inh -2, STEP inh -1, LMPTP block 2 and SUMO1-SIM PPI 3.
Screening NC(=O)Cn1cnc2c(nnn2-c2cccc(Cl)c2)c1=O returned Scp1 inh -3, DNMT1 inh 7, STEP inh 1, LMPTP block 0, Casp6 inh -1 and SUMO1-SIM PPI 19.
`COc1ccc(C(CNC(=O)c2ccc(S(=O)(=O)Nc3cccc(C)c3C)cc2)N2CCOCC2)cc1` (stereo not given) gave Scp1 inh -5, DNMT1 inh 95*, STEP inh -1, LMPTP block -8, Casp6 inh -179, SUMO1-SIM PPI -58, DNMT1 inh conf 2 and Beacon interf 6.
Cc1nc2ccccc2n1CC(=O)NCc1ccccc1 was read as Scp1 inh -6, DNMT1 inh -1, STEP inh -2, LMPTP block 0 and SUMO1-SIM PPI -2.
For O=c1nc2c(O)cccn2c2c1c(=O)[nH]c1ccccc12 the results were Scp1 inh 55*, DNMT1 inh 105*, STEP inh 57*, LMPTP block 65*, Casp6 inh 19, SUMO1-SIM PPI 31, DNMT1 inh conf 6 and Beacon interf 4.
Screening Cc1cccc(NC(=O)c2nc[nH]c2C(=O)NCCCNC(=O)c2[nH]cnc2C(=O)Nc2cccc(C)c2)c1 returned Scp1 inh 0, DNMT1 inh 73*, STEP inh 5, LMPTP block 2, Casp6 inh -2, SUMO1-SIM PPI 6, DNMT1 inh conf 2 and Beacon interf 0.
`COc1ccc2ccccc2c1C(O)c1nccn1C` (stereo not given) gave Scp1 inh -14, DNMT1 inh 62*, STEP inh -20, LMPTP block -1, SUMO1-SIM PPI -19, DNMT1 inh conf 0 and Beacon interf 2.
COc1ccc(NC(=O)c2cc(C)nc3ccccc23)cc1S(=O)(=O)N1CCOCC1 was read as Scp1 inh 11, DNMT1 inh 1, STEP inh 2, LMPTP block 0, Casp6 inh 1 and SUMO1-SIM PPI -1.
For CC[C@H](C)[C@@H](NC(=O)O[C@@H]1C(=O)c2cc(OC)ccc2O[C@H]1c1ccc(OC)c(Br)c1)C(=O)OC the results were Scp1 inh -16, DNMT1 inh -5, STEP inh 2, LMPTP block 3 and SUMO1-SIM PPI -12.
Cc1cc(-c2nn3c(-c4ccccc4)nnc3s2)c2ccccc2n1 was read as Scp1 inh -4, DNMT1 inh 8, STEP inh 2, LMPTP block 3 and SUMO1-SIM PPI 2.
CN(C)c1ccc(NC(=S)NC(=O)/C=C/c2ccc(Cl)cc2)cc1 was read as Scp1 inh -2, DNMT1 inh 17, STEP inh 2, LMPTP block 0 and SUMO1-SIM PPI -4.
`Cc1nn(CC(=O)Nc2ccc3c(c2)nc2n3CCN(C3CCCCC3)C2)c(=O)c2ccccc12` gave Scp1 inh -7, DNMT1 inh 80*, STEP inh 3, LMPTP block 25, Casp6 inh 2, SUMO1-SIM PPI 1, DNMT1 inh conf 0 and Beacon interf 1.
Screening O=C(CSCc1ccccc1Br)NC1CC1 returned Scp1 inh -5, DNMT1 inh 81*, STEP inh 2, LMPTP block -1, SUMO1-SIM PPI 1, DNMT1 inh conf 0 and Beacon interf 1.
CCOc1cc(S(=O)(=O)NCc2cccnc2)c(C)cc1C was read as Scp1 inh -17, DNMT1 inh 6, STEP inh 2, LMPTP block 0, Casp6 inh 0 and SUMO1-SIM PPI 0.
For Cc1cccc(C)c1OCc1cn(CC(=O)c2ccc(O)cc2)nn1 the results were Scp1 inh 1, DNMT1 inh 58*, STEP inh 0, LMPTP block -2, Casp6 inh 10, SUMO1-SIM PPI 0, DNMT1 inh conf 3 and Beacon interf -1.
`CC(=O)c1ccc(OC2(C)CCN(Cc3cc4ccccc4[nH]3)C2)cc1` (stereo not given) gave DNMT1 inh 91*, STEP inh 1, LMPTP block 26, Casp6 inh -2, SUMO1-SIM PPI 4, DNMT1 inh conf 2 and Beacon interf 4.
`O=C(N/N=C/c1cccc(F)c1)c1cc(-c2ccco2)nc2ccccc12` gave Scp1 inh 81*, DNMT1 inh 97*, STEP inh 16, LMPTP block 56*, SUMO1-SIM PPI 22, DNMT1 interf DR >99, DNMT1 inh conf 68* and Beacon interf 2.
C[C@H]1CN([C@@H](C)CO)C(=O)c2cc(NS(=O)(=O)c3cn(C)cn3)ccc2O[C@H]1CN(C)C(=O)Nc1ccccc1 was read as Casp6 inh 0.
